According to ChEMBL document CHEMBL3414451, “Discovery of a series of efficient, centrally efficacious BACE1 inhibitors through structure-based drug design” (J Med Chem, 2015):

Columns and labels:
[1] = Ratio of free drug level in brain to plasma in CD1 mouse at 10 mg/kg, sc; type: ADME, organism-based; parameters: dose 10 mg/kg, route subcutaneous; conditions: brain and plasma
In short: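 Male CD-1 mice, 10 mg/kg sc in 5% DMSO/95% (0.5% methylcellulose). Plasma, brain and CSF were collected at 1, 4 and 7 h and analyzed by LC-MS/MS. Free fractions came from equilibrium dialysis.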

[2] = Ratio of drug level in brain to plasma in CD1 mouse at 10 mg/kg, sc after 60 mins; type: ADME, organism-based; parameters: dose 10 mg/kg, route subcutaneous; conditions: brain and plasma, read-out: BPR
In short: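 Plasma and brain exposures were measured in mice 60 min after 10 mg/kg subcutaneous dosing.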

[3] = Ratio of free drug level in brain to plasma in dog; type: ADME, Canis lupus familiaris; conditions: brain and plasma

With `NC1=N[C@@]2(c3ccc(F)cc3F)CO[C@@H](C(F)F)C[C@H]2CS1` the Kp uu [1] was 1.2 and the Kp at 1 h [2] was 3.51.
`NC1=N[C@@]2(c3ccc(F)cc3F)CO[C@@H](CF)C[C@H]2CS1` gave a Kp uu [1] of 1.42, a Kp uu [3] of 0.78 and a Kp at 1 h [2] of 9.2.
`C[C@H]1C[C@H]2CSC(N)=N[C@@]2(c2ccc(F)cc2F)CO1` showed a Kp uu [1] of 0.92 and a Kp at 1 h [2] of 3.9.
